Assay results pooled from the literature.
Target: G protein-coupled receptor kinase 4 (GRK4, Homo sapiens, UniProt P32298)

For `CN(C)c1nccc(-c2cnc3ncccn23)n1`, the remaining binding was 88% (binding; 1 µM).
`COc1cnc(Nc2cccc(S(N)(=O)=O)c2)nc1N1CCN(c2ccccc2)C(=O)C1` gave a remaining binding of 100% (binding; competition with immobilised ligand; 1 µM).
`c1cnn2ncc(-c3ccnc(N4CCC45COC5)n3)c2c1` has a remaining binding of 81% (binding; 1 µM).
With `O=C(NCC1CCOCC1)c1n[nH]cc1NC(=O)c1c(F)cccc1F` the remaining binding was 100% (binding; competition with immobilised ligand; 1 µM).
With `N#CC1(c2ccccn2)CCN(Cc2cc(C(=O)N3CCCC3)c(=O)n3ccccc23)CC1` the remaining binding was 86% (cell-free assay; competition with immobilised ligand; 1 µM).
With `c1cncc(-c2cccc(Nc3nccc(NC4CCCCC4)n3)c2)c1` the remaining binding was 56% (binding; competition with immobilised ligand; 10 µM).
The remaining binding of `Nc1ncc2c(n1)-c1c([nH]c3ccc(C#CC4CC4)cc13)CCCC2` is reported as 91% (binding; competition with immobilised ligand; 1 µM).
`O=C(NCCCN1CCOCC1)c1ccc(Nc2nccc(-c3cc4ccccc4s3)n2)cc1` gave a remaining binding of 1.4% (binding; competition with immobilised ligand; 1 µM).
The remaining binding of `COc1cnc(Nc2cccc(S(N)(=O)=O)c2)nc1N1CCN(c2ccccc2)CC1` is reported as 100% (binding; competition with immobilised ligand; 1 µM).
`CN(C)c1ncc(F)c(-c2cnn3ncccc23)n1` has a remaining binding of 100% (binding; 1 µM).
For `O=C(Nc1cccnn1)N1CC(C/C=C/c2cncc(Oc3ccc(C(F)(F)F)cn3)n2)C1`, the remaining binding was 100% (cell-free assay; competition with immobilised ligand; 1 µM).
The remaining binding of `O=C(c1ccc(Nc2ncc(Cl)c(-c3cc4ccccc4s3)n2)cc1)N1CCC(N2CCCC2)CC1` is reported as 3.5% (binding; competition with immobilised ligand; 1 µM).
`Nc1c(C(=O)NCc2ccc(C(=O)NCCCC3CCCCC3)cc2)cnn1-c1ccccc1` has a remaining binding of 100% (cell-free assay; competition with immobilised ligand; 0.1 µM).
`CC1CCCN1c1nccc(-c2cnn3ncccc23)n1` (stereo not drawn) gave a remaining binding of 75% (binding; 1 µM).
For `CN(C)C(=O)Cn1cc(-c2nc([C@@](C)(c3ccc(-c4cnc(N)nc4)cc3)C3CC3)no2)cn1`, the remaining binding was 86% (cell-free assay; competition with immobilised ligand; 1 µM).
`COc1ccnn2ncc(-c3ccnc(N(C)C)n3)c12` gave a remaining binding of 79% (binding; 1 µM).
For `COc1ncc2cc3ccccc3nc2c1C#N`, the remaining binding was 99% (cell-free assay; competition with immobilised ligand; 5 µM).
`CCCOc1ccc([C@@H]2[C@@H](C(=O)O)[C@H](c3ccc4c(c3)OCO4)CN2CC(=O)Nc2c(CC)cccc2CC)cc1` gave a remaining binding of 100% (cell-free assay; competition with immobilised ligand; 1 µM).
For `C[C@@H]1CCN(c2nccc(-c3cnn4ncccc34)n2)C1`, the remaining binding was 56% (binding; 1 µM).
For `CCCCN(CCCC)C(=O)CN1C[C@H](c2cc(OC)c3c(c2)OCO3)[C@@H](C(=O)O)[C@@H]1CC(C)(C)CCC`, the remaining binding was 100% (cell-free assay; competition with immobilised ligand; 1 µM).
For `Cc1cnc(Nc2ccc(C(=O)N3CCC(N4CCCC4)CC3)cc2)nc1-c1cc2ccccc2s1`, the remaining binding was 41% (binding; competition with immobilised ligand; 1 µM).
